Test results: ChEMBL document CHEMBL4359895, “Discovery and biological evaluation of darolutamide derivatives as inhibitors and down-regulators of wild-type AR and the mutants” (Eur J Med Chem, 2019)
Active and inactive are the calls of the source. No cut-off for these calls is given here.

What was measured:
LNCaP = experiment: Antiproliferative activity against human LNCAP expressing AR assessed as reduction in cell viability incubated for 6 days by CCK-8 assay; format: functional, cell-based; conditions: 144 h
How it was run: (§1)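 Cell proliferation assay run on LNCaP/AR, VCaP, 22Rv1, PC-3 and L-02 cells, with PC-3 and L-02 serving as AR-independent toxicity controls. IC50 fitted in GraphPad Prism 5 as the mean of at least two experiments, each in duplicate. Deviations under 35%.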

PC-3 = experiment: Cytotoxicity against human PC3 assessed as reduction in cell viability incubated for 6 days by CCK-8 assay; format: cell-based; conditions: PC-3, 144 h; how it was run: as §1
VCaP = experiment: Antiproliferative activity against human VCaP expressing AR assessed as reduction in cell viability incubated for 6 days by CCK-8 assay; format: functional, cell-based; conditions: 144 h; how it was run: as §1
L02 = experiment: Cytotoxicity against human L02 assessed as reduction in cell viability incubated for 6 days by CCK-8 assay; format: cell-based; conditions: L02, 144 h; how it was run: as §1
CWR22R = experiment: Antiproliferative activity against human 22Rv1 expressing AR assessed as reduction in cell viability incubated for 6 days by CCK-8 assay; format: functional, cell-based; conditions: 22Rv1, 144 h; how it was run: as §1
[1] = biological target: T1, Androgen receptor (Homo sapiens) (UniProt P10275); experiment: Inhibition of AR in human HEK293 cells assessed as decrease in receptor transactivation at 10 uM incubated for 24 hrs by dual luciferase reporter gene assay; format: cell-based
T1 sequence (whole entry): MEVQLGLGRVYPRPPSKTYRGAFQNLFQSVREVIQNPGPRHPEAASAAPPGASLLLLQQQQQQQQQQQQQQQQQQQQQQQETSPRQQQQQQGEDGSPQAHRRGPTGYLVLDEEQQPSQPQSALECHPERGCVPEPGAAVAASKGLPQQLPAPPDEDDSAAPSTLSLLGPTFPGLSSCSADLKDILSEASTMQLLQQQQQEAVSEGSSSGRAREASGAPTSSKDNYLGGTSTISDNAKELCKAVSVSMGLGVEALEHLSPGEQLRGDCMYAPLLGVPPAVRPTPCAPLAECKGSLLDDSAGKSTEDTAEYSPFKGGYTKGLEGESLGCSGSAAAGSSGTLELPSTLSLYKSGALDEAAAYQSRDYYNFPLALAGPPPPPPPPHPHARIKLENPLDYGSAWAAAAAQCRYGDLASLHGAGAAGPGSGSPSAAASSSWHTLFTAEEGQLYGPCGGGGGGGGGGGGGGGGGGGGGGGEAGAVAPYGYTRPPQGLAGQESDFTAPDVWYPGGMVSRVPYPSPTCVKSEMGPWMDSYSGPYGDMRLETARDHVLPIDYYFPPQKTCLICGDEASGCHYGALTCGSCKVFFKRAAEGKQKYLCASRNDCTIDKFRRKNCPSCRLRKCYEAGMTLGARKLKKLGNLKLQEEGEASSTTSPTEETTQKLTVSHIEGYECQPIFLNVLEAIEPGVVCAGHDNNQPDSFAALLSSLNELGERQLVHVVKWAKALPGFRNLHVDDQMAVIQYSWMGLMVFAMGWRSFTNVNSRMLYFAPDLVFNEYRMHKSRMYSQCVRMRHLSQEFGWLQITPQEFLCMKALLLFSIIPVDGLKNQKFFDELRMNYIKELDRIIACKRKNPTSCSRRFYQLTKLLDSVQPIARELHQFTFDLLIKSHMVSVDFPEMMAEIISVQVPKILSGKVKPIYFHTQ
How it was run: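 HEK 293 cells transiently co-transfected with wt-AR expression vector and an androgen-responsive luciferase reporter construct. Cells given 2 nM testosterone plus 10 µM test compound (final concentrations). Read-out by luciferase, mean ± SD, n = 3.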

SMILES	IC50 (LNCaP) [µM]	IC50 (VCaP) [µM]	inhibition [1]	IC50 (PC-3) [µM]	IC50 (L02) [µM]	IC50 (CWR22R) [µM]
C[C@@H](Cn1ccc(-c2ccc(C#N)c(Cl)c2)n1)NC(=O)c1cccc(OCC(O)CO)c1 (stereo not given in full)	0.74	0.59	–	> 30	> 30	> 30
CC(Cn1ccc(-c2ccc(C#N)c(Cl)c2)n1)C(=O)Nc1cccc(C(C)O)c1 (racemic)	4.15	> 30	Active	> 30	–	–
CC(O)c1ccc(C(=O)N[C@@H](C)Cn2ccc(-c3ccc(C#N)c(Cl)c3)n2)cc1 (stereo not given in full)	3.69	0.91	–	> 30	> 30	9.05
C[C@@H](Cn1ccc(-c2ccc(C#N)c(Cl)c2)n1)Nc1cccnc1	0.43	> 30	Active	> 30	> 30	21.6
Cc1ccnc(N[C@@H](C)Cn2ccc(-c3ccc(C#N)c(Cl)c3)n2)n1	1.33	0.85	–	> 30	> 30	4.76
CC(=O)c1cc(C(=O)N[C@@H](C)Cn2ccc(-c3ccc(C#N)c(Cl)c3)n2)n[nH]1	1.13	–	–	> 30	–	> 30
COc1ccc(C(=O)N[C@@H](C)Cn2ccc(-c3ccc(C#N)c(Cl)c3)n2)cc1	3.41	1.54	–	> 30	–	–
CC(=O)c1cc(C(=O)N[C@@H](C)Cn2ccc(-c3cc(F)c(C#N)c(Cl)c3)n2)n[nH]1	1.1	–	–	> 30	27.7	> 30
CC(Cn1ccc(-c2ccc(C#N)c(Cl)c2)n1)C(=O)Nc1cc[nH]n1 (racemic)	> 30	> 30	–	> 30	–	–
CC(=O)c1cccc(NC(=O)C(C)Cn2ccc(-c3ccc(C#N)c(Cl)c3)n2)c1 (racemic)	1.54	2.98	–	> 30	–	–
C[C@@H](Cn1ccc(-c2ccc(C#N)c(Cl)c2)n1)Nc1ccccn1	1.11	–	–	–	–	> 30
C[C@@H](Cn1ccc(-c2ccc(C#N)c(Cl)c2)n1)NS(=O)(=O)c1cccnc1	6.14	2.45	–	> 30	–	–
C[C@@H](Cn1ccc(-c2ccc(C#N)c(Cl)c2)n1)NC(=O)c1ccccc1F	1.81	2.19	–	> 30	–	–
C[C@@H](Cn1ccc(-c2ccc(C#N)c(Cl)c2)n1)Nc1ncccn1	1.18	0.48	–	> 30	> 30	12.5
C[C@@H](Cn1ccc(-c2cc(F)c(C#N)c(Cl)c2)n1)NC(=O)Nc1cc(C(C)(C)C)[nH]n1	1.63	5.12	–	> 30	15	–
C[C@@H](Cn1ccc(-c2ccc(C#N)c(Cl)c2)n1)Nc1nccc(Cl)n1	1.4	> 30	–	> 30	–	> 30
CC(O)c1cc(C(=O)N[C@H](C)Cn2ccc(-c3ccc(C#N)c(Cl)c3)n2)n[nH]1 (stereo not given in full)	1.65	–	–	> 30	–	> 30
CC(=O)c1ccc(C(=O)N[C@@H](C)Cn2ccc(-c3ccc(C#N)c(Cl)c3)n2)cc1	3.6	1.4	–	> 30	15.3	–
C[C@@H](Cn1ccc(-c2ccc(C#N)c(Cl)c2)n1)NC(=O)C1CC(=O)C1	3.04	22.5	–	> 30	–	–
C[C@@H](Cn1ccc(-c2ccc(C#N)c(Cl)c2)n1)Nc1cncnc1	2.07	> 30	–	> 30	> 30	> 30
CC(O)c1cccc(C(=O)N[C@@H](C)Cn2ccc(-c3ccc(C#N)c(Cl)c3)n2)c1 (stereo not given in full)	2.28	0.9	Active	> 30	–	20.1
C[C@@H](Cn1ccc(-c2ccc(C#N)c(Cl)c2)n1)Nc1ccncc1	2.56	9.9	–	–	–	11.5
C[C@@H](Cn1ccc(-c2ccc(C#N)c(Cl)c2)n1)NC(=O)c1cc[nH]n1	1	–	–	18.7	> 30	> 30
CC(=O)c1ccc(S(=O)(=O)N[C@@H](C)Cn2ccc(-c3ccc(C#N)c(Cl)c3)n2)cc1	5.23	3.95	–	> 30	–	–
C[C@@H](Cn1ccc(-c2ccc(C#N)c(Cl)c2)n1)Nc1ccccc1	0.71	> 30	–	3.21	29.4	> 30
COC(=O)/C=C/C(=O)N[C@@H](C)Cn1ccc(-c2ccc(C#N)c(Cl)c2)n1	2.46	5.23	–	> 30	–	–
C[C@@H](Cn1ccc(-c2ccc(C#N)c(Cl)c2)n1)NC(=O)c1ccccc1	1.83	–	–	> 30	–	–

Further lines, with some results ahead:

IC50 (LNCaP) [µM]	IC50 (VCaP) [µM]	inhibition [1]	SMILES	IC50 (PC-3) [µM]	IC50 (L02) [µM]	IC50 (CWR22R) [µM]
7.7	4.61	–	C[C@@H](Cn1ccc(-c2ccc(C#N)c(Cl)c2)n1)Nc1ccc2ccccc2c1	–	26.8	4.61
0.85	2	–	C[C@H](Cn1ccc(-c2ccc(C#N)c(Cl)c2)n1)Nc1ncnc2nc[nH]c12	1.56	–	10.6
> 30	13.6	–	C[C@@H](Cn1ccc(-c2ccc(C#N)c(Cl)c2)n1)NS(=O)(=O)c1cn(C)cn1	> 30	–	–
0.87	28.1	–	C[C@@H](Cn1ccc(-c2ccc(C#N)c(Cl)c2)n1)Nc1cccc2ccccc12	–	–	> 30
2.1	1.47	–	C[C@@H](Cn1ccc(-c2ccc(C#N)c(Cl)c2)n1)Nc1nccc2ccccc12	> 30	–	3.57
2.66	3.22	–	C[C@@H](Cn1ccc(-c2ccc(C#N)c(Cl)c2)n1)Nc1ccc2cccnc2c1	11.2	–	5.82
13	> 30	–	C[C@@H](Cn1ccc(-c2ccc(C#N)c(Cl)c2)n1)Nc1ccc2ncccc2c1	–	–	–
2.66	2.7	–	C[C@@H](Cn1ccc(-c2ccc(C#N)c(Cl)c2)n1)Nc1nc(Cl)nc2nc[nH]c12	> 30	14.5	4.38
0.49	2.13	–	C[C@@H](Cn1ccc(-c2ccc(C#N)c(Cl)c2)n1)Nc1ccc2c(ccn2C)c1	–	–	12
0.51	2.26	–	C[C@@H](Cn1ccc(-c2ccc(C#N)c(Cl)c2)n1)Nc1ccc2cnccc2c1	–	–	2.98
0.97	> 30	–	C[C@H](Cn1ccc(-c2ccc(C#N)c(Cl)c2)n1)Nc1ncnc2ccccc12	–	–	9.71
1.87	1.94	–	C[C@@H](Cn1ccc(-c2ccc(C#N)c(Cl)c2)n1)Nc1cnc2ccccc2c1	–	–	6.04
1.91	1.58	–	C[C@@H](Cn1ccc(-c2ccc(C#N)c(Cl)c2)n1)Nc1cc2ccccc2cn1	–	–	12
2.28	12.4	–	C[C@@H](Cn1ccc(-c2ccc(C#N)c(Cl)c2)n1)Nc1cncc2ccccc12	–	–	–
2.3	0.87	–	C[C@@H](Cn1ccc(-c2ccc(C#N)c(Cl)c2)n1)Nc1ccc2ccccc2n1	> 30	–	7.95
3.09	4.02	–	C[C@@H](Cn1ccc(-c2ccc(C#N)c(Cl)c2)n1)Nc1cccc2ccncc12	5.13	–	4.72
0.79	> 30	–	C[C@@H](Cn1ccc(-c2ccc(C#N)c(Cl)c2)n1)Nc1cccc2cccnc12	–	–	> 30
4.81	2.41	–	C[C@@H](Cn1ccc(-c2ccc(C#N)c(Cl)c2)n1)Nc1ccnc2ccccc12	–	–	4.29
0.87	> 30	–	C[C@@H](Cn1ccc(-c2ccc(C#N)c(Cl)c2)n1)Nc1cccc2cnccc12	–	–	21.2
